Assay results taken from ChEMBL document CHEMBL2046325, “Synthesis and SAR-study for novel arylpiperazine derivatives of 5-arylidenehydantoin with α₁-adrenoceptor antagonistic properties” (Bioorg Med Chem, 2012).

Tests used:
[1] = biological target: T1, Adrenergic receptor alpha-1 (Rattus norvegicus, UniProt P15823+P23944+P43140); assay: Displacement of [3H]prazosin from alpha1 adrenoceptor in rat cerebral cortex after 30 mins by beta scintillation counting; format: tissue-based
T1 sequence (P15823 whole entry): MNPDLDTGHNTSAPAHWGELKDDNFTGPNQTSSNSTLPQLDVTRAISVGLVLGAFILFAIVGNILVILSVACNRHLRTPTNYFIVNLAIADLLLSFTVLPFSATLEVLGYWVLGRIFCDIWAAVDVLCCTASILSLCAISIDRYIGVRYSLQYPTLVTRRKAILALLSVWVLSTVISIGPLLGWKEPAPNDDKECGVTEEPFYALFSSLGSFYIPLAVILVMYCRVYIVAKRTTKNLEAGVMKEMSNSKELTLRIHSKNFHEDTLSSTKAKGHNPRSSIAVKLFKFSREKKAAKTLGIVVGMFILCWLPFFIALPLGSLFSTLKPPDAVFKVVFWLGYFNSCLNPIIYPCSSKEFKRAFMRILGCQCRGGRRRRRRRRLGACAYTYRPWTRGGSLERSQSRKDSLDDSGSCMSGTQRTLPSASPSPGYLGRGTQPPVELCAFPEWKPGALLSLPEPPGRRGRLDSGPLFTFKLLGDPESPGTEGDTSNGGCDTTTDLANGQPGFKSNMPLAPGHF
T1 sequence (P23944 whole entry): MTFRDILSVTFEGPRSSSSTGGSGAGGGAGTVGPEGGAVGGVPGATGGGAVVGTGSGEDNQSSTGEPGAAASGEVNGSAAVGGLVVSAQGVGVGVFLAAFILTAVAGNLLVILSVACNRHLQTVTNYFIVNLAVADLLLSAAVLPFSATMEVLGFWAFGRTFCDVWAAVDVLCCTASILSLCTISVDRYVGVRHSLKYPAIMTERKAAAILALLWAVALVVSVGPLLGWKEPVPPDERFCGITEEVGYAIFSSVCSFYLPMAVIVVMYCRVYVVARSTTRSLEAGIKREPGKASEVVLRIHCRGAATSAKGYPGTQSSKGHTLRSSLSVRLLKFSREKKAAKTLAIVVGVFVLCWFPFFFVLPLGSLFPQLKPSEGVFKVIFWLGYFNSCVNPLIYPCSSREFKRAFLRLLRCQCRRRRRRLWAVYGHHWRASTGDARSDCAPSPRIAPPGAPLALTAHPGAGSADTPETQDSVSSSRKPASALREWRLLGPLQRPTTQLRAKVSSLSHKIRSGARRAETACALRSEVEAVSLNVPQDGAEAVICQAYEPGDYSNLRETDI
T1 sequence (P43140 whole entry): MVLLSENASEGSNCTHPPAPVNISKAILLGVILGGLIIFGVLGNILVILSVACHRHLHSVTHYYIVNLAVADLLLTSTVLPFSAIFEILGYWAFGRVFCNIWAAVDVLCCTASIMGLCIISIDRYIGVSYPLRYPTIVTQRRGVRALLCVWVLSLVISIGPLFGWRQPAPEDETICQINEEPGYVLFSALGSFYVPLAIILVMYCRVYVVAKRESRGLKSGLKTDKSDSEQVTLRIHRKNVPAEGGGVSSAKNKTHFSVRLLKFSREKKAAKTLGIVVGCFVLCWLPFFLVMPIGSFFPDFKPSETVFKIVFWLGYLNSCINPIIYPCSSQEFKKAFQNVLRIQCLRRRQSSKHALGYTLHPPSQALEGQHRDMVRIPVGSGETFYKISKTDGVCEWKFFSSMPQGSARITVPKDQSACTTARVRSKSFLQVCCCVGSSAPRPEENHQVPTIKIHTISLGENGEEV
Summary of the method: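 Rat cerebral cortex homogenized in 50 mM Tris-HCl, pH 7.6, centrifuged twice at 20000 × g and resuspended at 10 mg wet weight/ml. Tissue incubated with [3H]-prazosin (19.5 Ci/mmol) and test compound for 30 min at 25 °C. Samples filtered on GF/B and counted by scintillation; three-parameter logistic fit of percent binding.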

[2] = biological target: Adrenergic receptor alpha-1 (Rattus norvegicus) (UniProt P15823+P23944+P43140); assay: Antagonist activity at alpha1 adrenoceptor in Wistar rat denuded thoracic aorta rings assessed as inhibition of phenylephrine-induced contraction after 20 mins; format: functional, tissue-based
Summary of the method: (§1)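 Male Wistar rats (200-350 g) anaesthetised with thiopental sodium (75 mg/kg ip). Endothelium-denuded thoracic aortic rings, about 4 mm, held in Krebs-Henseleit at 37 °C, pH 7.4, gassed O2/CO2 19:1. Cumulative phenylephrine curves run over 3×10⁻⁹–3×10⁻⁶ M, before and after 20 min with one antagonist concentration per ring (3–4 levels), 60 min recovery between curves. Schild pA2 used if slope is unity, otherwise pKB; ≥5 experiments.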

[3] = biological target: T1, Adrenergic receptor alpha-1; assay: Competitive antagonist activity at alpha1 adrenoceptor in Wistar rat denuded thoracic aorta rings assessed as inhibition of phenylephrine-induced contractions after 20 mins; format: functional, tissue-based; summary of the method: as §1

| Structure (SMILES) | Ki [1] | inhibition [2] | pKb [2] | pA2 [3] |
| --- | --- | --- | --- | --- |
| CCOc1ccccc1N1CCN(CC(O)CN2C(=O)N/C(=C\c3ccccc3)C2=O)CC1.Cl (racemic) | 91.4 nM | Dose-dependent effect | 7.66 |  |
| COc1ccccc1N1CCN(CC(O)CN2C(=O)N/C(=C\c3cccc(OC)c3OC)C2=O)CC1.Cl (racemic) | 70 nM | Dose-dependent effect |  | 7.55 |
| COc1cccc(/C=C2\NC(=O)N(CC(O)CN3CCN(c4ccccc4)CC3)C2=O)c1OC.Cl (racemic) | 318.8 nM |  |  |  |
| Cl.O=C1N/C(=C\c2ccc(Cl)cc2)C(=O)N1CC(O)CN1CCN(c2ccccc2)CC1 (racemic) | 3700 nM |  |  |  |
| CCOc1ccccc1N1CCN(CC(O)CN2C(=O)N/C(=C\c3ccc(OC)cc3OC)C2=O)CC1.Cl (racemic) | 231 nM |  |  |  |
| CCOc1ccccc1N1CCN(CC(O)CN2C(=O)N/C(=C\c3cccc(OC)c3OC)C2=O)CC1.Cl (racemic) | 72.1 nM | Dose-dependent effect | 7.53 |  |
| COc1ccc(/C=C2\NC(=O)N(CC(O)CN3CCN(c4ccccc4OC)CC3)C2=O)c(OC)c1.Cl (racemic) | 52.2 nM | Dose-dependent effect | 8.95 |  |
| COc1ccc(/C=C2\NC(=O)N(CC(O)CN3CCN(c4ccccc4)CC3)C2=O)cc1OC.Cl (racemic) | 197.6 nM |  |  |  |

The remaining lines, values ahead:

| Ki [1] | inhibition [2] | pKb [2] | pA2 [3] | Structure (SMILES) |
| --- | --- | --- | --- | --- |
| 285.9 nM |  |  |  | COc1ccccc1N1CCN(CC(O)CN2C(=O)N/C(=C\c3ccccc3)C2=O)CC1.Cl (racemic) |
| 44.5 nM | Dose-dependent effect |  | 7.56 | COc1ccc(/C=C2\NC(=O)N(CC(O)CN3CCN(c4ccccc4OC)CC3)C2=O)cc1OC.Cl (racemic) |
| 59.1 nM | Dose-dependent effect | 9.01 |  | CCOc1ccccc1N1CCN(CC(O)CN2C(=O)N/C(=C\c3ccc(Cl)cc3)C2=O)CC1.Cl (racemic) |
| 8700 nM |  |  |  | CCOc1ccccc1N1CCN(CC(O)CN2C(=O)N/C(=C\c3ccc(N(C)C)cc3)C2=O)CC1.Cl (racemic) |
| 86.3 nM | Dose-dependent effect | 7.58 |  | COc1ccccc1N1CCN(CC(O)CN2C(=O)N/C(=C\c3ccc(Cl)cc3)C2=O)CC1.Cl (racemic) |
| 834.9 nM |  |  |  | COc1ccccc1N1CCN(CC(O)CN2C(=O)N/C(=C\c3ccc(N(C)C)cc3)C2=O)CC1.Cl (racemic) |
